From ChEMBL document CHEMBL1141653, “New bis(2-aminoimidazoline) and bisguanidine DNA minor groove binders with potent in vivo antitrypanosomal and antiplasmodial activity” (J Med Chem, 2008)
Activity calls are given as the source filed them. The calls are words filed in the database; no cut-off is given here.

Assays:
[1] = tested on: Trypanosoma brucei rhodesiense; assay: Antitrypanosomal activity against Trypanosoma brucei rhodesiense STIB900; format: functional, organism-based
Summary of the method: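 Bloodstream forms (10⁴ per well) in MEM with 15% heat-inactivated horse serum, 25 mM HEPES, 2-mercaptoethanol, hypoxanthine. 3-fold serial dilutions from 90 to 0.123 µg/mL, in duplicate. Incubation 72 h at 37 °C, 5% CO₂. Resazurin then added for 2–4 h more. Fluorescence read at ex 536 / em 588 nm.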

[2] = tested on: Plasmodium falciparum; assay: Antiplasmodial activity against Plasmodium falciparum K1 in [3H]hypoxanthine incorporation assay; format: functional, organism-based; conditions: K1, 72 h
Summary of the method: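 K1 erythrocytic stages in RPMI 1640 without hypoxanthine with AlbuMax, human A⁺ red cells at 2.5% hematocrit, 0.3% parasitemia. Compounds taken from 10 mg/mL DMSO stock, tested as serial doubling dilutions at 37 °C in 4% CO₂/3% O₂/93% N₂. After 48 h, ³H-hypoxanthine (0.5 µCi) added for 24 h more; incorporation by scintillation counting. IC₅₀ from sigmoidal curves.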

[3] = tested on: L6; assay: Cytotoxicity against rat L6 cells; format: cell-based
[4] = Selectivity index, ratio of IC50 for rat L6 cells to IC50 for Trypanosoma brucei rhodesiense STIB900; format: functional
Summary of the method: (§1)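 Ratio of the IC₅₀ on L-6 rat skeletal myoblasts to the parasite IC₅₀. Cytotoxicity measured in RPMI 1640 with L-glutamine and 10% FBS, serial dilutions 90 to 0.123 µg/mL, duplicate. After 72 h, Alamar blue (resazurin) added for 2 h. Fluorescence read at ex 536 / em 588 nm.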

[5] = Selectivity index, ratio of IC50 for rat L6 cells to IC50 for Plasmodium falciparum K1; format: functional; summary of the method: as §1
[6] = Binding affinity for DNA assessed as thermal melting temperature
Summary of the method: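 Thermal melting of poly(dA)·poly(dT): DNA at 40 µM base with compound at 12 µM (ratio 0.3) in MES 0.01 M / EDTA 0.001 M buffer, pH 6.25. A260 followed from 20 to 95 °C at 0.5 °C/min. Value is ΔTm.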

[7] = tested on: Ferriprotoporphyrin IX; assay: Inhibition of ferriprotoporphyrin 9 biomineralization; format: functional
Summary of the method: (§2)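 β-Hematin formation: hemin chloride (0.5 mg/mL in DMSO) with 0.5 M sodium acetate pH 4.4 and drug dilutions, 37 °C for 18–24 h. Pellet washed with DMSO, dissolved in 0.1 N NaOH, A405 read. Percent inhibition relative to solvent control. IC₅₀ derived, or percent inhibition at 1 mg/mL (highest concentration) given when no IC₅₀.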

[8] = tested on: Plasmodium berghei (ANKA); assay: Antiplasmodial activity as survival against Plasmodium berghei ANKA infection in NMRI mice (Mus musculus) at 20 mg/kg intraperitoneal dose for 4 days
[9] = tested on: Plasmodium berghei (ANKA); assay: Antiplasmodial activity against parasitemia in Plasmodium berghei ANKA infected NMRI mice (Mus musculus) at 20 mg/kg intraperitoneal dose after 4 days
[10] = tested on: Mus musculus; assay: Toxicity in Plasmodium berghei ANKA infected NMRI mice (Mus musculus) at 50 mg/kg, intraperitoneally for 4 days; format: organism-based; set-up: dose 50 mg/kg, route intraperitoneal; conditions: in vivo, ip, 96 h
Summary of the method: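 Toxicity recorded in the P. berghei ANKA model. Female NMRI mice (20–22 g), three per group, infected iv with 2 × 10⁷ parasitized erythrocytes. Compound in DMSO diluted 10-fold in water, dosed ip at 4, 24, 48 and 72 h post-infection. Survival followed up to 30 days after infection.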

[11] = tested on: Ferriprotoporphyrin IX; assay: Inhibition of ferriprotoporphyrin 9 biomineralization at 1 mg/ml; format: functional; summary of the method: as §2
[12] = tested on: Trypanosoma brucei rhodesiense; assay: Antitrypanosomal activity against Trypanosoma brucei rhodesiense STIB900 infected NMRI mouse assessed as number of cured animals at 20 mg/kg, ip after 4 days; format: functional, organism-based; set-up: dose 20 mg/kg
Summary of the method: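 Mice infected ip with 2 × 10⁴ STIB900 bloodstream forms. Groups of four treated ip on days 3–6, with an untreated control group. Parasitemia checked every second day to day 14, then twice weekly to day 60. Mice surviving and aparasitemic at 60 days counted as cured.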

[13] = tested on: Trypanosoma brucei rhodesiense; assay: Antitrypanosomal activity against Trypanosoma brucei rhodesiense STIB900 infected NMRI mouse assessed as survival of animals administered at 20 mg/kg, ip after 4 days; format: functional; conditions: route intraperitoneal
Summary of the method: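 Mice infected ip with 2 × 10⁴ bloodstream forms of T. b. rhodesiense STIB900. Groups of four treated ip on days 3–6, untreated control group. Parasitemia checked every second day to day 14, then twice weekly to day 60. Deaths recorded for mean survival time. Surviving aparasitemic mice at 60 days counted as cured.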

[14] = tested on: Plasmodium berghei; assay: Antiplasmodial activity as survival against Plasmodium berghei ANKA infection in NMRI mice (Mus musculus) at 30 mg/kg intraperitoneal dose for 4 days
[15] = tested on: Plasmodium berghei; assay: Antiplasmodial activity against parasitemia in Plasmodium berghei ANKA infected NMRI mice (Mus musculus) at 30 mg/kg intraperitoneal dose after 4 days
[16] = tested on: Plasmodium berghei; assay: Antiplasmodial activity as survival against Plasmodium berghei ANKA infection in NMRI mice (Mus musculus) at 50 mg/kg intraperitoneal dose for 4 days
[17] = tested on: Plasmodium berghei; assay: Antiplasmodial activity against Plasmodium berghei ANKA infected NMRI mice (Mus musculus) as reduced parasitemia at 50 mg/kg intraperitoneal dose after 4 days; set-up: scale not given: the % may be the effect or the level left

Row | SMILES | IC50 [1] [nM] | IC50 [2] [nM] | IC50 [3] [nM] | Ratio IC50 [4] | Ratio IC50 [5] | ΔTm [6] [°C] | IC50 [7] [nM] | Survival [8] [days] | Activity [9] [%] | Activity [10] | inhibition [11] [%] | Activity [12] | Survival [13] [days] | Survival [14] [days] | Activity [15] [%] | Survival [16] [days] | Activity [17] [%]
1 | c1cc(N2CCN(c3ccc(NC4=NCCN4)cc3)CC2)ccc1NC1=NCCN1 | 118 | 12.3 | 104000 | 881 | 8455 | 38.8 | 128000 | 7 | 0 | – | – | – | – | – | – | – | –
2 | Cl.N=C(N)Nc1ccc(C2CCN(c3ccc(NC(=N)N)cc3)CC2)cc1 | 217 | 41 | 24000 | 111 | 585 | 30 | – | – | – | Toxic | 0 | – | – | – | – | – | –
3 | O=C(c1ccc(NC2=NCCN2)cc1)c1ccc(NC2=NCCN2)cc1 | 2050 | 129 | > 214000 | – | >1658 | – | 117000 | – | – | – | – | – | – | – | – | – | –
4 | c1cc(NC2=NCCN2)ccc1CCc1ccc(NC2=NCCN2)cc1 | 54 | 16 | 34900 | 646 | 2181 | 31.2 | – | – | – | – | 0 | Active | >60 | – | – | – | –
5 | c1cc(Oc2ccc(NC3=NCCN3)cc2)ccc1NC1=NCCN1 | 467 | 38 | 41000 | 88 | 1079 | 27.1 | – | – | – | – | 0 | – | – | 7 | 44.1 | – | –
6 | c1cc2c(cc1NC1=NCCN1)Cc1ccc(NC3=NCCN3)cc1C2 | 60 | 18.6 | 37200 | 620 | 2000 | 33.2 | 161000 | – | – | – | – | Active | >60 | – | – | – | –
7 | CCCCC[P+](CCCCC)(CCCCC)Cc1ccc(C(=O)c2ccc(C[P+](CCCCC)(CCCCC)CCCCC)cc2)cc1.[Br-].[Br-] | 414 | 53 | 11800 | 29 | 223 | 1.2 | 219000 | – | – | – | – | – | – | – | – | – | –
8 | CC(C)(C)OC(=O)N1CCN(C(=O)OC(C)(C)C)C1=Nc1ccc(Nc2ccc(N=C3N(C(=O)OC(C)(C)C)CCN3C(=O)OC(C)(C)C)cc2)cc1 | 48 | 59 | 9800 | – | 166 | – | 171000 | – | – | – | – | – | – | – | – | – | –
9 | N=C(N)Nc1ccc(CCc2ccc(NC(=N)N)cc2)cc1 | 45 | 19 | 1090 | 24 | 57 | 26.1 | – | – | – | Toxic | 0 | – | – | – | – | – | –
10 | Cl.Cl.N=C(N)Nc1ccc(NC(=O)c2ccc(NC(=N)N)cc2)cc1 | 36 | 55 | 11500 | 319 | 209 | 40.1 | – | – | – | – | 0 | Active | >60 | – | – | – | –
11 | N=C(N)Nc1ccc(N2CCN(c3ccc(NC(=N)N)cc3)CC2)cc1 | 270 | 15.2 | 46400 | 172 | 3053 | 27.8 | – | 7 | 42.48 | – | 0 | – | – | – | – | – | –
12 | Cl.O=C(Nc1ccc(NC2=NCCN2)cc1)Nc1ccc(NC2=NCCN2)cc1 | 122 | 28 | 104000 | 852 | 3714 | 31 | 393000 | – | – | – | – | Active | >60 | – | – | – | –
13 | c1cc(Nc2ccc(NC3=NCCN3)cc2)ccc1NC1=NCCN1 | 69 | 8.8 | 212000 | 3072 | 24000 | 38.5 | 429000 | 7 | 65.51 | – | – | – | – | – | – | – | –
14 | Cl.Cl.O=C(Nc1ccc(NC2=NCCN2)cc1)c1ccc(NC2=NCCN2)cc1 | 25 | 28 | 193000 | 7720 | 6893 | 47.1 | 705000 | – | – | – | – | Active | >60 | – | – | – | –
15 | CCOC(CNC(=N)Nc1ccc(Nc2ccc(NC(=N)NCC(OCC)OCC)cc2)cc1)OCC | 228 | 113 | > 175000 | >767 | >1548 | 13.6 | 162000 | – | – | – | – | – | – | – | – | – | –
16 | c1cc(Sc2ccc(NC3=NCCN3)cc2)ccc1NC1=NCCN1 | 386 | 25 | 23300 | 60 | 932 | 24.1 | 952000 | – | – | – | – | – | – | – | – | 11.3 | 97.5
17 | Cl.N=C(N)Nc1ccc(NC(=O)Nc2ccc(NC(=N)N)cc2)cc1 | 187 | 96 | > 235000 | >1256 | >2547 | 24.1 | – | – | – | Toxic | 0 | – | – | – | – | – | –
18 | N=C(N)Nc1ccc2c(c1)Cc1ccc(NC(=N)N)cc1C2 | 50 | 8.8 | 730 | 15 | 83 | 31.1 | – | – | – | Toxic | 0 | – | – | – | – | – | –
19 | N=C(N)Nc1ccc(Cc2ccc(NC(=N)N)cc2)cc1 | 161 | 32 | 2800 | 17 | 88 | 15 | – | – | – | – | 0 | – | – | – | – | – | –
20 | Cl.N=C(N)Nc1ccc(NC(=S)Nc2ccc(NC(=N)N)cc2)cc1 | 538 | 607 | 15500 | 29 | 26 | 23 | 686000 | – | – | – | – | – | – | – | – | – | –
21 | Cl.c1cc(C2CCN(c3ccc(NC4=NCCN4)cc3)CC2)ccc1NC1=NCCN1 | 38 | 11 | 132000 | 3474 | 12000 | 35 | – | – | – | – | 0 | – | >47.25 | – | – | – | –
22 | c1cc(NC2=NCCN2)ccc1Cc1ccc(NC2=NCCN2)cc1 | 897 | 15.7 | 63600 | 71 | 4051 | 18.8 | – | 6.7 | 8.9 | – | – | – | – | – | – | – | –
23 | c1cc2c(cc1NC1=NCCN1)Cc1cc(NC3=NCCN3)ccc1-2 | 4.9 | 11.5 | 83400 | 17020 | 7252 | 44.1 | 491000 | – | – | – | – | – | – | – | – | – | –
